Legend:
[1] = Cytotoxicity against human COLO320 cells assessed as cell viability after 72 hrs by WST-1 assay; type: functional, cell-based; conditions: COLO 320, 72 h
Procedure, shortened: (§1)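 Cells grown in DMEM with L-glutamine (2 mM), 10% foetal bovine serum, 2.5% horse serum and penicillin/streptomycin at 37 °C under 5% CO₂. Seeded at 2 × 10³ cells/well and exposed to compound for 72 h, with DMSO ≤0.2% final. WST-1 added, absorbance read at 450 nm, and % reduction vs control calculated. IC₅₀ and Emax from nonlinear least-squares curve fit. Mean ± SEM, n = 3.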

Calu-3 [2] = test: Cytotoxicity against human Calu3 cells assessed as cell viability after 72 hrs by WST-1 assay; type: functional, cell-based; conditions: Calu-3, 72 h; procedure, shortened: as §1
COLO 320 = test: Induction of apoptosis in human COLO320 cells assessed as induction of caspase-3/7 at 20 uM after 4 hrs by spectrofluorimetry relative to control; type: functional; conditions: in the assay text read “at 10 uM” for “at 20 uM”
Procedure, shortened: (§2)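 Cells seeded at 7 × 10³/well and treated with compound for 4 h. Apo-ONE homogeneous caspase-3/7 substrate then added. Fluorescence read at excitation 485 nm and emission 530 nm. Result given as the ratio of treated-cell signal to vehicle-only cells.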

Calu-3 [3] = test: Induction of apoptosis in human Calu3 cells assessed as induction of caspase-3/7 at 10 uM after 4 hrs by spectrofluorimetry relative to control; type: functional; conditions: in the assay text read “at 20 uM” for “at 10 uM”; procedure, shortened: as §2
[4] = Cytotoxicity against human BSMC cells assessed as cell viability at 20 uM after 72 hrs by WST-1 assay; type: cell-based
Procedure, shortened: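 Normal human bronchial smooth muscle cells grown in DMEM with 10% FBS and exposed to compound for 72 h. Viability compared with untreated control.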

COc1ccc(-c2cc(-c3cc4ccccc4[nH]3)no2)cc1
IC50 [1]: > 100 µM
IC50 (Calu-3 [2]): > 100 µM

COc1cccc(-c2cc(-c3cc4ccccc4[nH]3)no2)c1
IC50 [1]: > 100 µM
IC50 (Calu-3 [2]): > 100 µM

COc1ccc(-c2cc(-c3cc4ccccc4n3C)no2)cc1
IC50 [1]: > 100 µM
IC50 (Calu-3 [2]): > 100 µM

Cn1c(-c2cc(-c3cccc(F)c3)on2)cc2ccccc21
IC50 [1]: > 100 µM
IC50 (Calu-3 [2]): > 100 µM

COc1cccc(-c2cc(-c3cc4cc(OC)ccc4[nH]3)no2)c1
IC50 [1]: > 100 µM
IC50 (Calu-3 [2]): > 100 µM

COc1cccc(-c2cc(-c3cc4ccccc4n3C)no2)c1
IC50 [1]: 69.5 µM
IC50 (Calu-3 [2]): 17.3 µM

COc1ccc2[nH]c(-c3cc(-c4cccc(F)c4)on3)cc2c1
IC50 [1]: > 100 µM
IC50 (Calu-3 [2]): > 100 µM

COc1ccc(-c2cc(-c3cc4ccccc4n3C)on2)cc1
IC50 [1]: > 100 µM
IC50 (Calu-3 [2]): > 100 µM

COc1cccc(-c2cc(-c3cc4ccccc4n3C)on2)c1
IC50 [1]: > 100 µM
IC50 (Calu-3 [2]): > 100 µM

COc1ccc2[nH]c(-c3cc(-c4cccc(F)c4)no3)cc2c1
IC50 [1]: > 100 µM
IC50 (Calu-3 [2]): 97.9 µM

Cn1c(-c2cc(-c3ccc(F)cc3)no2)cc2ccccc21
IC50 [1]: > 100 µM
IC50 (Calu-3 [2]): > 100 µM

COc1ccc(-c2cc(-c3c(Cl)c4ccccc4n3C)no2)cc1
IC50 [1]: 78.1 µM
IC50 (Calu-3 [2]): 60.9 µM

Cn1c(-c2cc(-c3ccc(C(F)(F)F)cc3)on2)c(Cl)c2ccccc21
IC50 [1]: > 100 µM
IC50 (Calu-3 [2]): > 100 µM

O=[N+]([O-])c1ccc(-c2cc(-c3ccc4[nH]ccc4c3)on2)cc1
IC50 [1]: 14 µM
IC50 (Calu-3 [2]): 25.8 µM
fold change (FC) (COLO 320): 3.76
fold change (FC) (Calu-3 [3]): 2.84
Activity [4]: Toxic

COC(=O)c1ccc(-c2cc(-c3ccc4[nH]ccc4c3)on2)cc1
IC50 [1]: > 100 µM
IC50 (Calu-3 [2]): > 100 µM

COc1ccc(-c2cc(-c3ccc4[nH]ccc4c3)on2)cc1
IC50 [1]: 13.5 µM
IC50 (Calu-3 [2]): 22.5 µM
fold change (FC) (COLO 320): 2.18
fold change (FC) (Calu-3 [3]): 2.44
Activity [4]: Non-toxic

Fc1ccc(-c2cc(-c3ccc4[nH]ccc4c3)on2)cc1
IC50 [1]: 13.9 µM
IC50 (Calu-3 [2]): 16.8 µM
fold change (FC) (COLO 320): 1.81
fold change (FC) (Calu-3 [3]): 1.94
Activity [4]: Toxic

COc1cc(-c2cc(-c3ccc4[nH]ccc4c3)on2)cc(OC)c1OC
IC50 [1]: 9 µM
IC50 (Calu-3 [2]): 13.3 µM
fold change (FC) (COLO 320): 2.38
fold change (FC) (Calu-3 [3]): 3.39
Activity [4]: Non-toxic

O=c1[nH]cc(F)c(=O)[nH]1 [FLUOROURACIL]
IC50 [1]: 12.5 µM
